From PubChem BioAssay
Sampled rows, rich in hits. Any-hit rate of the full collection: about 4.5%.
OX1R antag-1 – antagonists of human orexin 1 receptor (OX1R); AID 485270, 2010; actives 1.8% (n = 330,000); OX1R-expressing cells, FRET antagonist read-out; Orexin/Hypocretin receptor type 1 (Homo sapiens), O43613; inhibition, % at 6.6 µM; in the data active = inhibition mostly above about 38%, no sharp cut-off; inactive = mostly below about 40%;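 note: 0% = agonist challenge alone and 100% = reference antagonist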
CHO parental Ca – ATP-evoked calcium signal inhibitors, parental CHO, primary screen, counter-screen for OX1R antagonist project, cell-based, fluorescence, Fluo-8 calcium dye | actives 0.63% (n = 330,000) | AID 463079, 2010 | parental CHO-K1, ATP-induced calcium, Fluo-8 fluorescence | inhibition, % at 5.6 µM;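 active = inhibition above that plate's mean sample inhibition plus 3 SD, cut at about 26% in these data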;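 note: 0% = ATP-challenged DMSO wells and 100% = DMSO wells without ATP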
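material = parental CHO cells | also added = ATP as calcium-mobilizing challenge | dosing = single point at 5.6 µM | detection = intracellular calcium via Fluo-8 no-wash fluorescent dye | read-out = % inhibition | benchmarks = low control ATP plus DMSO, high control DMSO only | repeats = one well per compound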
TAAR1 ag – human TAAR1 agonists, primary screen, Fluo-8 calcium fluorescence, CHO RD-HGA16 cells; Trace amine-associated receptor 1 (Homo sapiens), Q96RJ0; vehicle wells 0%, saturating PEA agonist 100%; activation, % at 3 µM; actives 0.99% (n = 360,000);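 active = activation above the mean activation of all test compounds in the run plus 3 SD, cut at about 38% in these data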
Target sequence (Q96RJ0 whole entry, looked up): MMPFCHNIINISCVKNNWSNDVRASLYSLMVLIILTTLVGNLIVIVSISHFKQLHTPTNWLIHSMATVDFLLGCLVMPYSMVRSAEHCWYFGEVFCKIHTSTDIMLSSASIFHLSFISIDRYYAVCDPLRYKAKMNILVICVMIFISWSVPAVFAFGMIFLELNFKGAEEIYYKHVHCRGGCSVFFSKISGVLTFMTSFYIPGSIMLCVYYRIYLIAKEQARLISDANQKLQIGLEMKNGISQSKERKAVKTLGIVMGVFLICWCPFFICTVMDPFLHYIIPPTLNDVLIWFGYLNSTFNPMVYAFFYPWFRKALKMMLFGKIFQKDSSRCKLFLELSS
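Assay system – CHO-derived RD-HGA16 cells with stable Gα16 and human TAAR1 · Compound dosing – one-point dosing at 3 µM (nominal) · Incubation – 17-24 h seeding, 75 min 37 °C dye, 30 min RT · Measured by – kinetic Fluo-8 calcium fluorescence · Control set – DMSO vehicle as 0%, PEA at EC100 as 100% · Repeats – single well for each compound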
TAAR1 antagonist – human TAAR1 antagonists, primary screen, Fluo-8 calcium fluorescence, CHO RD-HGA16 cells | Trace amine-associated receptor 1 (Homo sapiens), Q96RJ0 | antagonist | inhibition, % at 3 µM | actives 1.5% (n = 360,000);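 active = inhibition above a per-plate cutoff, the mean inhibition of test compounds on that plate plus 3 SD, cut at about 49% in these data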;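 note: 0% = DMSO plus EC80 beta-PEA response and 100% = DMSO alone without agonist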
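Test system – hTAAR1-expressing CHO RD-HGA16 cells, Gα16-coupled · Reagent – β-PEA at EC80 concentration, post-compound challenge · Compound dosing – 3 µM, single point · Timing – 140 s kinetic read after compound, 140 s after agonist · Detection – Fluo-8 intracellular calcium dye fluorescence, real-time kinetic reads · Control set – DMSO and EC80 PEA controls · Repeats – n of 1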
GPR7 antagonist – GPR7 receptor antagonists, primary screen, cell-based, fluorescence, single concentration | AID 1861, 2009 | inhibition, % at 4.4 µM | actives 1.1% (n = 290,000) | GPR7-expressing cells, fluorescence antagonist assay; in the data active = inhibition above about 16%, passing the limit was not always enough;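 note: cells stimulated with the agonist NPW; 0% = agonist with vehicle and 100% = vehicle without agonist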
Target sequence (P48145 whole entry, looked up): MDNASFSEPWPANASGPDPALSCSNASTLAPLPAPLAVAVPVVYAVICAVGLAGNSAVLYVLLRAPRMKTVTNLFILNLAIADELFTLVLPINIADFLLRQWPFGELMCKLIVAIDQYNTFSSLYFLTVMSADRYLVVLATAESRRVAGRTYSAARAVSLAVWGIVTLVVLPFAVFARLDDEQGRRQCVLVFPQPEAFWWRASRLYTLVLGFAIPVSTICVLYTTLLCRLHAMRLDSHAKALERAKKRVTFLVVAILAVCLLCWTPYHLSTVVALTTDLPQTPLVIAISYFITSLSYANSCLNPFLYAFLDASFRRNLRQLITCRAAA
OX1R antag-2 – OX1R (HCRTR1) antagonists, primary screen, fluorescence, CHO/OX1R cells, Fluo-8 calcium, orexin A. actives 0.43% (n = 330,000). Fluo-8 calcium fluorescence. AID 434989, 2010. inhibition, % at 5 µM. Orexin/Hypocretin receptor type 1 (Homo sapiens), O43613;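 active = inhibition above its plate's threshold, mean inhibition of all tested compounds on the plate plus 3 SD, cut at about 37% in these data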;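 note: 0% = orexin A challenge wells and 100% = SB-334867-A antagonist wells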
nonsel antag count – nonselective antagonists in TAAR1 counter-screen cells, counter-screen for hTAAR1 antagonist project, cell-based, fluorescence, calcium | shares compounds with TAAR1 antagonist | inhibition, % at 3 µM | counterscreen cell line, antagonist mode | actives 77% (n = 2,400); in the data active = inhibition above about 22%;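 note: CHO-Ga16 host cells stimulated with ATP at an EC80 level; 0% = agonist EC80 plus vehicle and 100% = vehicle without agonist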
TAAR1 antag conf – human TAAR1 antagonists, retest of hits, confirmation, cell-based, fluorescence; TAAR1-expressing cells, fluorescence antagonist read-out; actives 40% (n = 2,400); inhibition, % at 3 µM; shares compounds with TAAR1 antagonist; AID 651785, 2012; in the data active = inhibition above about 49%;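 note: CHO-Ga16 host cells challenged with agonist PEA near its EC80; 0% = agonist at EC80 plus vehicle and 100% = vehicle with no agonist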
Ga16 ag counter – calcium activation in Ga16-expressing cells, counter-screen for TAAR1 antagonist project, cell-based, fluorescence | shares compounds with TAAR1 antagonist | agonist counterscreen | activation, % at 3 µM | actives 18% (n = 2,400) | AID 651953, 2012; in the data active = activation above about 12%;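 note: 0% = vehicle wells and 100% = saturating stimulus response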
TAAR1 ag counter – TAAR1 activation by candidate antagonists – cell-based, fluorescence, counter-screen for TAAR1 antagonist project | shares compounds with TAAR1 antagonist | AID 651955, 2012 | activation, % at 3 µM | actives 2% (n = 2,400) | hTAAR1 cell line, agonist mode; in the data active = activation above about 37%;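 note: CHO cells stably expressing TAAR1 with calcium dye readout; 0% = DMSO vehicle and 100% = full agonist response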
Active calls of the source: *; / = no result shown.

SMILES	OX1R antag-1	CHO parental Ca	TAAR1 ag	TAAR1 antagonist	GPR7 antagonist	OX1R antag-2	nonsel antag count	TAAR1 antag conf	Ga16 ag counter	TAAR1 ag counter
c1ccc(CN2CN=C(Nc3nc4ccccc4s3)NC2)cc1	6	-13	2	4	-3	-23	/	/	/	/
CCn1c(SCC(=O)c2c[nH]c3ccccc23)nnc1-c1cccs1	39	-16	15	24	-1	12	/	/	/	/
CCOC(=O)Cc1csc(/N=C/c2c(O)n(-c3ccccc3C(F)(F)F)c(=O)c3ccccc23)n1	15	-21	16	75*	-3	-43	34*	56*	9	9
Cc1ccc(S(=O)(=O)Nc2ccccc2N=Cc2ccc([N+](=O)[O-])cc2[N+](=O)[O-])cc1	/	/	13	64*	/	/	-4	-3	0	6
Cc1ccc(/C=C(/NC(=O)c2ccccc2)C(=O)NCCc2c[nH]c3ccccc23)o1	41	-16	17	58*	8	4	25*	42	8	8
Cc1nc2ccccc2c2c(N)c3ccccc3n12	10	3	10	56*	0	-17	22*	33	7	7
CC1=C(C)C(=O)N(CCC(=O)O)C1=O	18	-3	1	-9	1	-3	/	/	/	/
O=C(NC[C@H]1CCCO1)c1cccc2c1C(=O)c1ccc(-c3ccc(F)cc3OCc3ccccc3)cc1S2(=O)=O	16	-4	19	69*	/	7	37*	51*	8	8
COc1ccc(C(=O)N2N=C(c3cccc(NS(C)(=O)=O)c3)CC2c2cccs2)cc1 (stereo not drawn)	9	-3	13	61*	5	-19	31*	48	10	12
CCOC1=C2CN(S(=O)(=O)c3ccc(C)cc3)[C@H](c3ccccc3)C[C@@H]2N(S(=O)(=O)c2ccccc2C)[C@H](c2ccccc2)C1	/	/	0	-1	/	/	/	/	/	/
CCOC(=O)c1nn(-c2cc(C(=O)OC)cc(C(=O)OC)c2)cc1O	3	-5	4	7	-10	0	/	/	/	/
NC(=O)c1ccsc1NC(=O)CN1CCN(S(=O)(=O)c2ccccc2C(F)(F)F)CC1	/	/	20	89*	/	/	30*	65*	20*	34
O=[N+]([O-])c1ccc2c(c1)-c1ccccc1C2O (stereo not drawn)	/	/	2	-6	/	/	/	/	/	/
CCCN(C)C[C@@H]1OCc2cnnn2CCCC(=O)N([C@H](C)CO)C[C@H]1C	/	/	0	-14	/	/	/	/	/	/
COC(=O)C1=C(C)N(Cc2ccc(C(F)(F)F)cc2)C(=NCc2ccccc2)NC1c1ccc(C(F)(F)F)cc1 (stereo not drawn)	/	/	23	55*	/	/	41*	33	21*	44*
Cc1cccc(C)c1NC1=NC2(CCCCC2)N=C(N)N1	11	0	4	-11	-8	12	/	/	/	/
CCCCS(=O)(=O)N1CCN(C(=O)C(=O)c2cccc(C(F)(F)F)c2)CC1	/	/	1	-27	/	/	/	/	/	/
COc1ccc(Cl)cc1C(=O)OCC(=O)Nc1sccc1C(N)=O	18	-17	24	57*	/	1	26*	50*	11	14
CCC(=O)N1CCN(c2ccc(Cl)cc2NC(=O)c2ccc([N+](=O)[O-])o2)CC1	28	-22	7	24	4	-35	/	/	/	/
CC(C)N=C1SC(CC(=O)Nc2ccccc2)C(=O)N1C(C)C (stereo not drawn)	7	-7	16	57*	-13	-39	35*	47	7	9
O=C(O)Cc1ccc2c(c1)Cc1cccnc1O2	/	/	3	-20	/	/	/	/	/	/
C[C@H]1CN([C@@H](C)CO)C(=O)CCCn2cc(nn2)CO[C@@H]1CN(C)S(=O)(=O)c1cccc(F)c1	/	/	4	-17	/	/	/	/	/	/
COc1ccc(-c2csc(N3CCN(c4cc(C)nc5ccccc45)CC3)n2)cc1OC	29	-29	7	60*	2	-37	27*	43	6	7
CCCCOc1cccc2c(=O)n(CC(=O)Nc3ccc4c(c3)OCCO4)ccc12	/	/	21	71*	/	/	43*	88*	13*	28
OCc1cccc(-c2csc(C(O)(c3ccccc3)C(F)(F)F)n2)c1 (stereo not drawn)	/	/	2	12	/	/	/	/	/	/
SMILES	OX1R antag-1	CHO parental Ca	TAAR1 ag	TAAR1 antagonist	GPR7 antagonist	OX1R antag-2	nonsel antag count	TAAR1 antag conf	Ga16 ag counter	TAAR1 ag counter
Cc1cc(C)c2c(N)c(C(=O)c3cccc(Cl)c3)sc2n1	11	-25	17	63*	-6	-10	23*	40	6	3
O=C(Cc1ccc(NC(=O)C2CCN(C(=O)C3CCCC3)CC2)cc1)Nc1ccc(C(=O)N2CCOCC2)cc1	/	/	5	-11	/	/	/	/	/	/
COc1ccccc1N1CCN(C(=O)c2cccc(C(=O)N3CCN(c4ccccc4OC)CC3)c2)CC1	44	-23	17	54*	-14	-15	27*	49*	9	10
CN(C(=O)c1cccc(NC(=O)Cc2cccc(NC(=O)C3CCCN(C(=O)C4CCC4)C3)c2)c1)C1CCC1 (stereo not drawn)	/	/	-1	-24	/	/	/	/	/	/
CCN(CC(=O)Nc1ccc(NC(C)=O)cc1)C(=O)c1ccc(N(C)S(=O)(=O)c2ccc(C)cc2)cc1	/	/	-4	101*	/	/	1	-2	1	-2
COC(=O)Cc1nnn2c1[C@H](C)[C@@H](OC)c1cccc(Cl)c1-2	/	/	0	5	/	/	/	/	/	/
O=C(COC(=O)CCc1nc2ccccc2s1)Nc1nc(-c2ccccc2)cs1	7	-11	4	55*	-9	-17	33*	37	4	7
O=C(CCl)N(O)c1ccc(C=Cc2ccccc2)cc1	/	/	3	-3	/	/	/	/	/	/
O=C(CNC(=O)c1ccccc1F)N/N=C/c1ccc2c(c1)OCO2	21	8	1	-12	-6	-13	/	/	/	/
COc1ccc(-n2nc(C(=O)NCC(=O)Nc3cc(OC)c(OC)c(OC)c3)c3ccccc3c2=O)cc1OC	-2	-25	16	64*	-10	-29	29*	51*	7	13
